The entries come from a sample that favours hits as a whole.
TRPML3 agonist: activates the human TRPML3 channel; HEK293 TRPML3-YFP, Fluo-8 calcium fluorescence; 100% = the carbachol control signal; AID 1448; activation, % at 3 µM; actives 0.29% (n = 220,000);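 active = activation above its plate's cutoff, the mean activation of the plate's test wells plus 3 SD, cut at about 12% in these data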;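 also: 0% = DMSO only wells and 100% = carbachol wells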
Target sequence (Q8TDD5 whole entry, looked up): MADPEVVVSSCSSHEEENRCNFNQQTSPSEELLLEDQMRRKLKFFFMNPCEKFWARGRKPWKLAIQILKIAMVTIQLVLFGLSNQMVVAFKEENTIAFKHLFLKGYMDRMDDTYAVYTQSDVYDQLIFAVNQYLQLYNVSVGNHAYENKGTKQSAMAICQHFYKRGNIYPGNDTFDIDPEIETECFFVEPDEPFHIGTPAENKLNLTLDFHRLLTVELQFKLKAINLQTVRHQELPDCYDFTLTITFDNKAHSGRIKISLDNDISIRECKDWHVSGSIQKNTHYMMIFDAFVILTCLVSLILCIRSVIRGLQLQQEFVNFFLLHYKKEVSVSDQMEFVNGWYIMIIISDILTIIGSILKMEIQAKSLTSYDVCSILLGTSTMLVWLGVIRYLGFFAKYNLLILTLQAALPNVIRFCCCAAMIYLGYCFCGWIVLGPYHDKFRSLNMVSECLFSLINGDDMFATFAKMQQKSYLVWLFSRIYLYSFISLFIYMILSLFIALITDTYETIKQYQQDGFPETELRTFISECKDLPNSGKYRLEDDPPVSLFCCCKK
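Test system: HEK293 cells stably carrying human TRPML3-YFP; Doses: single dose, 3 µM final nominal compound, 0.3% DMSO final; Schedule: dye loading 1 h 37 °C then 30 min ambient, 125 s read; Technique: Fluo-8 calcium fluorescence; Benchmarks: high control carbachol 87 µM, low control DMSO.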
Calb biofilm kill: mixture kills Candida albicans biofilm cells; C. albicans biofilm persisters + clotrimazole, fluorescence viability; primary screen in compound mixtures of four per well; inhibition, % at 7.6 µM; actives 0.02% (n = 120,000); AID 1242;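 active = inhibition above 30.3% in the primary screen of four-compound pools, then above 30% when the compound was retested; inconclusive = passed the primary limit but could not be retested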;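 also: compounds exposed to preformed 24 h biofilms for 48 h; 0% = untreated biofilm control and 100% = clotrimazole plus chlorhexidine kill blank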
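Incubation: 24 h biofilm formation, then 48 h compound exposure, 37 °C | Material: C. albicans biofilms | Buffer or medium: RPMI/MOPS medium, pH 7.0 | Measured by: 2-h Alamar Blue fluorescence, 535/590 nm excitation/emission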
ABCB1 inh: human ABCB1 inhibition, ABCG2 as counter-screen. actives 0.067% (n = 190,000). AID 1326. inhibition, % at 6.6 µM. CCRF-Adr cells, JC-1 efflux, flow cytometry; in the data active = inhibition above about 40%;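 also: 0% = vehicle and 100% = reference inhibitor; higher value means more JC-1 retained so stronger ABCB1 efflux block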
ROMK primary: human ROMK K+ channel modulation, primary screen; P48048; B-score at 10 µM; actives 2% (n = 130,000); AID 1918; Tet-inducible ROMK, thallium flux fluorescence; actives lie on both sides;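 active = signal ratio slope over the read window, or its plate-corrected B-score, at least 3 SD from the plate mean, either direction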;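 also: B-score of the F/F0 ratio slope over 7 to 12 s after thallium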
zfTRPN1 agonist: agonists of zebrafish TRPN1 channel. activation, % at 3 µM. actives 0.18% (n = 220,000). AID 1424. HEK293 zebrafish TRPN1-YFP, Fluo-8 calcium fluorescence; 100% = response to 87 µM carbachol;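 active = activation above its plate's cutoff, the mean activation of test wells on that plate plus 3 SD, cut at about 19% in these data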;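 also: 0% = DMSO alone and 100% = 87 µM carbachol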
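Control set: carbachol 87 µM as high control, DMSO as low control; system: HEK293 stable line with zebrafish TRPN1-YFP; read-out: % activation versus carbachol response; detection: intracellular calcium fluorescence with Fluo-8; doses: single test compound dose, 3 µM nominal, 0.3% DMSO; schedule: dye 1 h 37 °C plus 30 min RT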
ABCG2 inh: inhibitors of human ABCG2 transporter, ABCB1 counter-screen; Q9UNQ0; IgMXP3 cells, JC-1 efflux, flow cytometry; inhibition, % at 6.6 µM; actives 0.1% (n = 190,000);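 active = inhibition above 80%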;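 also: 0% = DMSO and 100% = nicardipine control wells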
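Test system: IgMXP3 cells (ABCG2) mixed with DDAO far-red-labelled CCRF-Adr cells (ABCB1). Reagent: JC-1 transporter substrate. Compound dosing: single test compound dose, 6.6 µM final. Times: 10 min compound exposure, 25 °C. Detection: flow cytometry of retained JC-1 fluorescence. Read-out basis: efflux inhibition in percent versus controls. Controls: nicardipine and DMSO wells.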
ROMK hit retest: confirmation of human ROMK potassium channel modulators | normalized thallium flux (F/F0 slope) at 10 µM | AID 1917 | actives 54% (n = 3,000) | ROMK thallium flux, fluorescence ratio; hits give low values | shares compounds with ROMK primary;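 active = Flux at 10 µM at least 3 SD below or above vehicle control mean in one or both replicates; inconclusive = no clear call, values can overlap the other calls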
An asterisk follows results filed as active; ? = inconclusive; / = no result given.

SMILES	TRPML3 agonist	Calb biofilm kill	ABCB1 inh	ROMK primary	zfTRPN1 agonist	ABCG2 inh	ROMK hit retest
CC(=O)c1nnn(-c2ccc([N+](=O)[O-])cc2)c1C	1	4	0	0.64	0	5	/
CCN(CC)c1ccc(/C=N/NC(=O)c2cnccn2)cc1	0	11	0	3.7*	-1	9	0.1*
Cc1ccc(-n2ncc(C(=O)Nc3cc(Cl)ccc3C)c2C2CCNCC2)cc1C	1	5	0	-3.2*	0	0	0.045*
Cc1ccc(CSc2nc3ccccc3cc2C=O)cc1	0	/	0	/	1	0	0.1*
CCOC(=O)c1ccc(COc2ccc(C(C)C)cc2)o1	1	5	0	0.71	-1	4	/
O=C(Oc1ccc(=O)n(-c2ccccc2)n1)c1ccc(F)cc1	0	7	2	-3.8*	0	8	0.053*
COc1ccc(OC)c2c(C)cc(N3CCN(C(=O)c4ccc(C)cc4)CC3)nc12	1	10	4	-8.5*	0	10	0.085
Cc1ccc(S(=O)(=O)CC(CN2CCCCC2)N2CCCCC2)cc1 (centres undefined)	0	7	0	-0.67	-1	-1	/
CC(C)NC(=O)C1CCN(C2CCN(Cc3ccc4cccc(F)c4n3)CC2)CC1	0	-2	1	-0.18	-1	3	/
OCCOCCNc1ncnc2sc(-c3ccccc3)cc12	1	/	1	-1.8*	1	27	0.064*
CC(C)Cn1c2c(c(=O)[nH]c1=O)C(C(F)(F)F)(C(F)(F)F)N=C(CCC1CCCCC1)N2	0	8	1	-0.18	-1	7	/
COc1ccc(-c2nnc(SCc3ccccc3F)o2)cc1OC	-1	/	0	-0.13	0	4	/
O=C(CS(=O)(=O)c1cn(Cc2ccc(Cl)cc2)c2ccccc12)N1CCCC1	1	/	2	/	4	4	/
Cc1cccc(C)c1C(=NCCCN(C)C)c1ccccc1	1	21	0	-0.42	0	-1	/
CN(C)c1cccc(NC(=O)c2ccco2)c1	1	4	0	2.6*	-1	1	0.077
C=CCOC(=O)C1=C(C)OC(N)=C(C#N)C1c1ccc2c(c1)OCO2 (centres undefined)	-1	/	1	-3.2*	0	3	0.085*
c1ccc(-c2c(-c3ccccc3)n(Cc3ccco3)c3ncnc(NCCCn4ccnc4)c23)cc1	0	/	0	-3.9*	-1	-1	?
CN(Cc1ccccc1)Cc1nc2c(c(=O)n(C)c(=O)n2C)n1CCCc1ccccc1	0	/	2	-3.6*	-1	5	0.065*
CCCCCNc1nc(-c2ccccc2)nc(-n2ccnc2)n1	0	15	1	/	0	9	0.085
N#Cc1sc2nc3c(cc2c1N)CCCC3	0	6	1	2.8	0	20	0.1*
CCSc1nnc(NC(=O)NC(CC)(C(F)(F)F)C(F)(F)F)s1	4	/	0	-4*	9	1	0.058*
CCCCNc1nc(N(C)c2ccccc2)nc(-n2ccnc2)n1	-1	/	1	1.2	-3	8	/
O=C(Cc1ccc(-c2ccccc2)cc1)NCc1cccnc1	0	30	0	3.2*	2	0	0.088
O=C(C1CCN(Cc2ccccc2)CC1)N1CCCC1	1	/	-1	/	0	0	0.074
CC(C)(C)n1nnnc1C(c1cccnc1)N(Cc1ccccc1)Cc1ccco1 (centres undefined)	0	/	2	/	-2	3	/
SMILES	TRPML3 agonist	Calb biofilm kill	ABCB1 inh	ROMK primary	zfTRPN1 agonist	ABCG2 inh	ROMK hit retest
CCC(C)c1ccc(NC(=S)NCCn2cc(Cl)cn2)cc1 (centres undefined)	0	-1	1	-0.062	-2	5	/
CC(=O)Cn1ncc(Br)c(Br)c1=O	0	16	0	1	0	-2	/
Cc1ccc(C(C)C)c(OCc2nn(CC(=O)c3ccc(Cl)cc3)c3[n+]2CCCCC3)c1	0	10	0	-7.5*	-1	2	0.049*
Cc1c[nH]c2cccc(OCC(O)CNC(C)(C)C)c12 (centres undefined)	0	/	0	/	-1	1	/
COc1cc(C(=O)Nc2ccc3c(c2)CCN3C(C)=O)cc(OC)c1OC	1	2	1	4.5*	-1	4	0.079
O=C(CCn1c2c(c3ccccc31)CCCC2)NNC(=O)c1ccc(Cl)c([N+](=O)[O-])c1	0	10	0	-0.016	0	-1	/
O=C(Cc1ccc(-n2cccc2)cc1)NCc1cccs1	-1	/	0	3.4*	-1	1	?
O=C(Nc1ccccc1)Nc1ccc(F)c([N+](=O)[O-])c1	10	19	1	/	20*	34	?
CCOC(=O)CN(C(=O)CNC(=O)c1cccs1)C(C(=O)NC1CCCC1)c1cccnc1 (centres undefined)	1	/	1	-0.22	-1	3	/
COC(=O)c1ccc(NC(=S)Nc2ccccc2)cc1	1	/	-1	/	-1	-2	/
c1ccc(Nc2nc(CSc3ncn[nH]3)cs2)cc1	-1	1	-1	-2*	2	0	0.079
COc1ccc2cc(C(c3nnnn3Cc3ccccc3)N3CCCCCC3)c(=O)[nH]c2c1 (centres undefined)	1	/	/	/	2	/	/
O=Cc1ccc(-c2cccc([N+](=O)[O-])c2)o1	0	9	/	/	2	/	0.1*
C=CCNC(=O)c1onc(CSc2ccccn2)c1C(=O)NCC=C	/	8	/	/	/	/	/
O=Cc1cc2ccccc2nc1SCc1ccc(Cl)cc1	1	/	1	/	2	15	/
Oc1c(Cl)cc(Cl)cc1/C=N/c1nc(-c2ccc(Cl)cc2)cs1	1	15	/	/	1	/	/
O=C(/C=C/c1ccc(F)cc1)N1CCN(S(=O)(=O)/C=C/c2ccccc2)CC1	0	17	1	3*	1	3	0.078
COc1ccc(C(=O)C(CCC(CNC(C)(C)C)C(=O)c2ccc(OC)cc2)CNC(C)(C)C)cc1 (centres undefined)	0	-6	0	/	1	-1	0.066*
COc1ccccc1N(CC(=O)NCC1CCCO1)C(=O)CNS(=O)(=O)c1ccc(Cl)cc1 (centres undefined)	0	24	/	-0.48	0	/	/

Screens as filed in PubChem.
